The values below come from ChEMBL document CHEMBL4177761, “Highlights of the Structure-Activity Relationships of Benzimidazole Linked Pyrrolidines Leading to the Discovery of the Hepatitis C Virus NS5A Inhibitor Pibrentasvir (ABT-530)” (J Med Chem, 2018).

The test system of this assay is T1, Nonstructural protein 5A (Hepatitis C virus), Q5L478 [Y93H].
T1 sequence (whole entry): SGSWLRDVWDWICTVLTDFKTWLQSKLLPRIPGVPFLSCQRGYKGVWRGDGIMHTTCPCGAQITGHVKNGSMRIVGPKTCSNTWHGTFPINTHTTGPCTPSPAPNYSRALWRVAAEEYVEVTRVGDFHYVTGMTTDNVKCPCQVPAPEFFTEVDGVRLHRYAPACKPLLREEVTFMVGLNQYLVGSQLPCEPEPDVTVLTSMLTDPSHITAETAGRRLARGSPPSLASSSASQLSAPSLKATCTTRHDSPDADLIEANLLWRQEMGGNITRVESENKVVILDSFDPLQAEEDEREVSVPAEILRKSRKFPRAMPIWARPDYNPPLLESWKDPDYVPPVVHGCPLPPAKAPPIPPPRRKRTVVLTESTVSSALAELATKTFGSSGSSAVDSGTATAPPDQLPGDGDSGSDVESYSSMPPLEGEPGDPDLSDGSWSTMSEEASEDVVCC
Kind of assay: Inhibition of NS5A Y93H mutant in HuH7 cell infected HCV genotype 1a H77 assessed as decrease in viral replication after 4 days by luciferase reporter gene assay relative to wild type protein. The conditions noted are these: Hepatitis C virus (isolate H77). In short, it runs like this: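 Stable subgenomic luciferase replicons in Huh-7 cells: genotype 1a-H77 carrying NS5A substitutions M28T, Q30E, Q30R, Y93C, Y93H or Y93N, tested alongside the wild-type replicon. Cells are incubated 4 days with compound in DMEM with 5% FBS. Luciferase read-out, EC50 by 4-parameter logistic fit, and fold change versus wild type.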
(A reporter such as luciferase makes a cellular process visible.)

As to `COC(=O)N[C@H](C(=O)N1CCC[C@H]1c1nc2cc([C@H]3CC[C@H](c4cc5nc([C@@H]6CCCN6C(=O)[C@@H](NC(=O)OC)[C@@H](C)OC)[nH]c5cc4F)N3c3cc(F)c(N4CCC(c5ccc(F)cc5)CC4)c(F)c3)c(F)cc2[nH]1)[C@@H](C)OC` [PIBRENTASVIR], the fold change (FC) came out at 6.7.
